Experimental data as given in paper PMC7089779 (ChemMedChem, 2018).
Read-outs that look alike come from different tables or passages of the source.

Assays:
[1] = system: L. infantum axenic amastigotes; test: Antileishmanial activity on L. infantum axenic amastigotes; format: cell-based; conditions: Leishmania infantum, 48 h, read-out: IC50 L. infantum axenic amastigotes
Method in brief: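 They were moved to RPMI at pH 5.4 for 24 h at 24°C, then 24 h at 37°C, to give axenic amastigotes. Compounds in DMSO (final <0.5% v/v) were tested in duplicate for 48 h at 37°C. Read-out was Steady Glow luminescence. IC50 came from non-linear regression, mean of three independent experiments.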

[2] = Cytotoxic evaluation on HepG2 cell line; format: cell-based; conditions: human, HepG2 cells (hepatocarcinoma cell line)
Method in brief: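 HepG2 cells were seeded at 1 × 10^5 cells/mL in Alpha MEM with 10% FBS, 2 mM L-glutamine and antibiotics, and pre-incubated for 24 h at 37°C, 5% CO2. Compounds were added at various concentrations for 72 h, and wells were checked for precipitate. MTT (0.5 mg/mL) was added for 2 h, formazan was dissolved in DMSO, and A570 was read. Doxorubicin was the positive control. CC50 came from non-linear regression, mean of three independent experiments.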

[3] = system: T. brucei brucei trypomastigotes; test: Antitrypanosomal activity on T. brucei brucei trypomastigotes; format: cell-based, Trypanosoma brucei brucei; conditions: for Antitrypanosomal selectivity Index: CC50 HepG2 / IC50 T. brucei brucei; for times more potent than the meta-substituted analogue: T. brucei brucei IC50, para versus meta (15 vs 16, 21 vs 22)
[4] = Cyclic voltammetry, reduction potentials; format: physicochemical; conditions: DMSO/TBAPF6, SCE/GC, 1 electron reversible reduction, V versus NHE
[5] = Aqueous solubility as observed in the biological assays; format: physicochemical; conditions: in words
[6] = system: T. brucei brucei trypomastigotes NTR over-expressing strain; test: Bioactivation study, strain overexpressing the nitroreductase; format: cell-based, Trypanosoma brucei; conditions: for IC50: Trypanosoma brucei, 72 h, read-out: IC50 T. brucei brucei trypomastigotes NTR over-expressing strain; for Fold change: wild type IC50 / NTR over-expressing IC50
Method in brief: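 Bloodstream T. brucei S427 'single marker' was grown at 37°C in HMI9-T with 2.5 µg/mL G418. The NTR1-overexpressing line also received 2.5 µg/mL phleomycin, with NTR induced by 1 µg/mL tetracycline 48 h before assay. Triplicate cultures were seeded at 1 × 10^5 cells/mL with inhibitor and counted after 72 h. EC50 came from a two-parameter fit (slope factor m) to background-corrected density as % of uninhibited control. Fold change is wild-type IC50 / overexpressor IC50.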

[7] = system: T. brucei brucei trypomastigotes wild type strain; test: Bioactivation study, wild type strain; format: cell-based; conditions: Trypanosoma brucei, 72 h, read-out: IC50 T. brucei brucei trypomastigotes wild type strain
[8] = system: T. brucei brucei trypomastigotes NTR over-expressing strain; conditions: wild type IC50 / NTR over-expressing IC50; cited from earlier work
[9] = system: T. brucei brucei trypomastigotes; conditions: cited from earlier work
[10] = system: L. infantum axenic amastigotes; conditions: read-out: IC50 L. infantum axenic amastigotes; cited from earlier work
HepG2 cell line = conditions: read-out: CC50 HepG2; cited from earlier work
[11] = cited from earlier work
[12] = system: T. brucei brucei trypomastigotes wild type strain; conditions: read-out: IC50 T. brucei brucei trypomastigotes wild type strain; cited from earlier work
[13] = Chemical stability of the product; format: physicochemical; conditions: in words; cyclises to 25 on recrystallisation from acetonitrile

| Compound | IC50 [1] | CC50 at 72 h [2] | Antitrypanosomal selectivity Index [3] | further results |
| --- | --- | --- | --- | --- |
| O=c1[nH]c2c([N+](=O)[O-])cccc2cc1-c1cccnc1 [Compound 10, 8-nitro-3-(pyridine-3-yl)quinolin-2(1H)-one] | > 50 µM | > 25 µM | >9 |  |
| O=c1[nH]c2c([N+](=O)[O-])cccc2cc1-c1ccccc1 [Compound 1, 8-nitro-3-phenylquinolin-2(1H)-one] | > 12 µM | > 12 µM | >2 | E° (reduction potential) [4]: -0.59 V |
| O=[N+]([O-])c1cccc2cc3cc(-c4ccccc4)oc3nc12 [Compound 25, 8-nitro-2-phenyl-furo[2,3-b]quinoline] |  |  |  | aqueous solubility [5]: very poor aqueous solubility |
| O=C(O)c1ccc(-c2cc3cccc([N+](=O)[O-])c3[nH]c2=O)cc1 [Compound 21, 3-(4-carboxyphenyl)-8-nitroquinolin-2(1H)-one] | > 100 µM | 120 ± 7 µM | 80 | IC50 [6]: 4.2 ± 0.2 µM; Fold change [6]: 1.3; E° (reduction potential) [4]: -0.56 V; times more potent than the meta-substituted analogue [3]: 5; IC50 [7]: 5.4 ± 0.12 µM |
| O=c1[nH]c2c([N+](=O)[O-])cccc2cc1-c1ccc(F)cc1 [Compound 6, 3-(4-fluorophenyl)-8-nitroquinolin-2(1H)-one] | > 6 µM | > 6 µM |  |  |
| O=c1[nH]c2c([N+](=O)[O-])cccc2cc1-c1ccsc1 [Compound 8, 8-nitro-3-(thiophen-3-yl)quinolin-2(1H)-one] | > 6 µM | > 6 µM |  |  |
| CC1CS(=O)(=O)CCN1/N=C/c1ccc([N+](=O)[O-])o1 (centres unmarked) [Nifurtimox, reference compound] |  |  |  | IC50 [6]: 0.6 ± 0.05 µM; Fold change [6]: 3.1; IC50 [7]: 1.9 ± 0.05 µM |
| O=c1[nH]c2c([N+](=O)[O-])cccc2cc1-c1ccc(CO)cc1 [Compound 12, 3-(4-hydroxymethylphenyl)-8-nitroquinolin-2(1H)-one] | > 25 µM | > 25 µM | >13 |  |
| Cc1ccc(C(=O)Nc2ccc(S(=O)(=O)O)c3cc(S(=O)(=O)O)cc(S(=O)(=O)O)c23)cc1NC(=O)c1cccc(NC(=O)Nc2cccc(C(=O)Nc3cc(C(=O)Nc4ccc(S(=O)(=O)O)c5cc(S(=O)(=O)O)cc(S(=O)(=O)O)c45)ccc3C)c2)c1 [Suramin, reference compound] |  | > 100 µM | >3333 |  |
| O=c1[nH]c2c([N+](=O)[O-])cccc2cc1-c1ccc(C(F)(F)F)cc1 [Compound 7, 8-nitro-3-(4-trifluoromethylphenyl)quinolin-2(1H)-one] | > 6 µM | > 6 µM |  | E° (reduction potential) [4]: -0.53 V |
| COc1cccc2c1C(=O)c1c(O)c3c(c(O)c1C2=O)C[C@@](O)(C(=O)CO)C[C@@H]3O[C@H]1C[C@H](N)[C@H](O)[C@H](C)O1 [Doxorubicin, reference compound] |  | 0.2 ± 0.02 µM |  |  |
| O=c1[nH]c2c([N+](=O)[O-])cccc2cc1Br [Initial Hit, 3-bromo-8-nitroquinolin-2(1H)-one] |  |  |  | Fold change [8]: 4.5; Antitrypanosomal selectivity Index ([9]; CC50 HepG2 / IC50 T. brucei brucei): 48; IC50 ([9]; read-out: IC50 T. brucei brucei trypomastigotes): 1.9 ± 0.44 µM; IC50 [10]: 7.1 ± 1.5 µM; CC50 (HepG2 cell line): 92 ± 13 µM; genotoxicity in the comet assay [11]: not genotoxic; IC50 [12]: 17.7 ± 1 µM |
| COc1ccc(-c2cc3cccc([N+](=O)[O-])c3[nH]c2=O)cc1 [Compound 2, 3-(4-methoxyphenyl)-8-nitroquinolin-2(1H)-one] | > 6 µM | > 6 µM |  |  |
| O=c1[nH]c2c([N+](=O)[O-])cccc2cc1-c1ccc(Cl)cc1 [Compound 5, 3-(4-chlorophenyl)-8-nitroquinolin-2(1H)-one] | > 3 µM | > 3 µM |  |  |
| O=C(O)c1ccccc1-c1cc2cccc([N+](=O)[O-])c2[nH]c1=O [Compound 23, 3-(2-carboxyphenyl)-8-nitroquinolin-2(1H)-one] | > 100 µM | > 100 µM |  |  |
| COC(=O)c1ccc(-c2cc3cccc([N+](=O)[O-])c3[nH]c2=O)cc1 [Compound 18, 3-(4-methoxycarbonylphenyl)-8-nitroquinolin-2(1H)-one] | > 12.5 µM | > 12.5 µM |  |  |
| O=c1[nH]c2c([N+](=O)[O-])cccc2cc1-c1ccco1 [Compound 9, 3-(2-furanyl)-8-nitroquinolin-2(1H)-one] | > 3 µM | > 3 µM |  |  |
| NCCCC(N)(C(=O)O)C(F)F (centres unmarked) [Eflornithine, reference compound] |  | > 100 µM | >6 |  |
| O=C(O)c1cccc(-c2cc3cccc([N+](=O)[O-])c3[nH]c2=O)c1 [Compound 22, 3-(3-carboxyphenyl)-8-nitroquinolin-2(1H)-one] | > 100 µM | > 100 µM | >13 |  |
| O=c1[nH]c2c([N+](=O)[O-])cccc2cc1C#Cc1ccccc1 [Compound 24, 8-nitro-3-phenylethynylquinolin-2(1H)-one] |  |  |  | stability [13]: too unstable |

Further lines, with some results ahead:

| IC50 [1] | Compound | CC50 at 72 h [2] | Antitrypanosomal selectivity Index [3] | further results |
| --- | --- | --- | --- | --- |
| 12.8 µM | COc1nc2c([N+](=O)[O-])cccc2cc1-c1ccc(C(=O)O)cc1 [Compound 26, 3-(4-carboxyphenyl)-2-methoxy-8-nitroquinoline] |  |  |  |
| > 3 µM | Nc1ccc(-c2cc3cccc([N+](=O)[O-])c3[nH]c2=O)cc1 [Compound 4, 3-(4-aminophenyl)-8-nitroquinolin-2(1H)-one] | > 3 µM |  |  |
| 29.3 ± 4.2 µM | O=c1[nH]c2c([N+](=O)[O-])cccc2cc1-c1cccc(CO)c1 [Compound 13, 3-(3-hydroxymethylphenyl)-8-nitroquinolin-2(1H)-one] | > 25 µM | >17 |  |
| 22 ± 2 µM | O=c1[nH]c2c([N+](=O)[O-])cccc2cc1-c1ccccc1CO [Compound 14, 3-(2-hydroxymethylphenyl)-8-nitroquinolin-2(1H)-one] | > 100 µM | >14 |  |
| 0.06 ± 0.001 µM | C[C@@H]1[C@H](O)[C@@H](C)/C=C/C=C/C=C/C=C/C=C/C=C/C=C/[C@H](O[C@@H]2O[C@H](C)[C@@H](O)[C@H](N)[C@@H]2O)C[C@@H]2O[C@](O)(C[C@@H](O)C[C@@H](O)[C@H](O)CC[C@@H](O)C[C@@H](O)CC(=O)O[C@H]1C)C[C@H](O)[C@H]2C(=O)O [Amphotericin B, reference compound] | 7 ± 0.25 µM |  |  |
| 3.3 ± 0.7 µM | CSc1ccc(OCc2ncc([N+](=O)[O-])n2C)cc1 [Fexinidazole, reference compound] | > 100 µM | >250 |  |
| 10.2 ± 0.6 µM | O=Cc1cccc(-c2cc3cccc([N+](=O)[O-])c3[nH]c2=O)c1 [Compound 16, 3-(3-formylphenyl)-8-nitroquinolin-2(1H)-one] | > 100 µM | >18 |  |
| 0.8 ± 0.2 µM | CCCCCCCCCCCCCCCCOP(=O)([O-])OCC[N+](C)(C)C [Miltefosine, reference compound] | 84.5 ± 8.8 µM |  |  |
| 9.8 ± 1.2 µM | O=Cc1ccccc1-c1cc2cccc([N+](=O)[O-])c2[nH]c1=O [Compound 17, 3-(2-formylphenyl)-8-nitroquinolin-2(1H)-one] | > 50 µM | >7 |  |
| > 3 µM | O=c1[nH]c2c([N+](=O)[O-])cccc2cc1-c1ccc(O)cc1 [Compound 3, 3-(4-hydroxyphenyl)-8-nitroquinolin-2(1H)-one] | > 3 µM |  |  |
| 35 ± 1.7 µM | O=Cc1ccc(-c2cc3cccc([N+](=O)[O-])c3[nH]c2=O)cc1 [Compound 15, 3-(4-formylphenyl)-8-nitroquinolin-2(1H)-one] | 30 ± 3.7 µM | 60 | times more potent than the meta-substituted analogue [3]: 11 |
